# The RNAGym collection of RNA variant scans (doi:10.1002/anie.201605470)
# B1: Osa-1-4 twister ribozyme (parent)
# chain: CCGCCUAACACUGCCAAUGCCGGUCCCAAGCCCGGAUAAAAGUGGAGGGGGCGG
# Variants of: B1
# Assay: self-cleavage, relative activity (ratio to wild type); higher = more cleavage; co-transcriptional
# Outline: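 A DNA template encoding a 54-nucleotide twister ribozyme from Oryza sativa was made so that each of the 48 positions downstream of the cleavage site carried 97 % wild-type base and 1 % of each other base. Transcription in vitro ran for 2 h at 37 °C, during which the ribozyme could cleave itself. Reverse transcription used a template-switching oligonucleotide, and the products were PCR-amplified and deep-sequenced. Each read was scored as cleaved or uncleaved by whether upstream sequence was present, and relative activity is the fraction cleaved normalised to wild type.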
row,Variant,self-cleavage
1,CCGCCUGACACUGCCAAUGCCGGUCCCAAGCCCGGAUAAAAGUGGAGGGGGCCG [A7G G53C],0.06
2,CCGCCUGACACUGCCAAUGCCGGUCCCAAGCCCGGAUAAAAGUGGAGGGGGCAG [A7G G53A],0.16
3,CCGCCUGACACUGCCAAUGCCGGUCCCAAGCCCGGAUAAAAGUGGAGGGGGCUG [A7G G53U],0.1
4,CCGCCUUGCACUGCCAAUGCCGGUCCCAAGCCCGGAUAAAAGUGGAGGGGGCGG [A7U A8G],0.09
5,CCGCCUUCCACUGCCAAUGCCGGUCCCAAGCCCGGAUAAAAGUGGAGGGGGCGG [A7U A8C],0.02
6,CCGCCUUUCACUGCCAAUGCCGGUCCCAAGCCCGGAUAAAAGUGGAGGGGGCGG [A7U A8U],0.07
7,CCGCCUGACACUGCCAAUGCCGGCCCCAAGCCCGGAUAAAAGUGGAGGGGGCGG [A7G U24C],0.07
8,CCGCCUGACACUGCCAAUGCCGGGCCCAAGCCCGGAUAAAAGUGGAGGGGGCGG [A7G U24G],0.04
9,CCGCCUGACACUGCCAAUGCCGGACCCAAGCCCGGAUAAAAGUGGAGGGGGCGG [A7G U24A],0.08
10,CCGCCUUACACUGUCAAUGCCGGUCCCAAGCCCGGAUAAAAGUGGAGGGGGCGG [A7U C14U],0.07
11,CCGCCUUACACUGGCAAUGCCGGUCCCAAGCCCGGAUAAAAGUGGAGGGGGCGG [A7U C14G],0.23
12,CCGCCUUACACUGACAAUGCCGGUCCCAAGCCCGGAUAAAAGUGGAGGGGGCGG [A7U C14A],0.03
13,CCGCCUGACACUGCCAAUGCCGGUCCCAAGCCCAGAUAAAAGUGGAGGGGGCGG [A7G G34A],0.21
14,CCGCCUGACACUGCCAAUGCCGGUCCCAAGCCCUGAUAAAAGUGGAGGGGGCGG [A7G G34U],0.12
15,CCGCCUGACACUGCCAAUGCCGGUCCCAAGCCCCGAUAAAAGUGGAGGGGGCGG [A7G G34C],0.14
16,CCGCCUUACACUGCCAAUGUCGGUCCCAAGCCCGGAUAAAAGUGGAGGGGGCGG [A7U C20U],0.09
17,CCGCCUUACACUGCCAAUGGCGGUCCCAAGCCCGGAUAAAAGUGGAGGGGGCGG [A7U C20G],0.11
18,CCGCCUUACACUGCCAAUGACGGUCCCAAGCCCGGAUAAAAGUGGAGGGGGCGG [A7U C20A],0.06
19,CCGCCUGACACUGCCAAUGCCGCUCCCAAGCCCGGAUAAAAGUGGAGGGGGCGG [A7G G23C],0.06
20,CCGCCUGACACUGCCAAUGCCGUUCCCAAGCCCGGAUAAAAGUGGAGGGGGCGG [A7G G23U],0.04
21,CCGCCUGACACUGCCAAUGCCGAUCCCAAGCCCGGAUAAAAGUGGAGGGGGCGG [A7G G23A],0.14
22,CCGCCUUACACUGCCAAUGCCGGUUCCAAGCCCGGAUAAAAGUGGAGGGGGCGG [A7U C25U],0.2
23,CCGCCUUACACUGCCAAUGCCGGUGCCAAGCCCGGAUAAAAGUGGAGGGGGCGG [A7U C25G],0.08
24,CCGCCUUACACUGCCAAUGCCGGUACCAAGCCCGGAUAAAAGUGGAGGGGGCGG [A7U C25A],0.03

row,Variant,self-cleavage
1,CCGCCUGACACUGCCAAAGCCGGUCCCAAGCCCGGAUAAAAGUGGAGGGGGCGG [A7G U18A],0.38
2,CCGCCUGACACUGCCAACGCCGGUCCCAAGCCCGGAUAAAAGUGGAGGGGGCGG [A7G U18C],0.25
3,CCGCCUGACACUGCCAAGGCCGGUCCCAAGCCCGGAUAAAAGUGGAGGGGGCGG [A7G U18G],0.49
4,CCGCCUGACACUGCCAAUGCCGGUCCCAAGCCCGGAUAAAAGUGGAGUGGGCGG [A7G G48U],0.05
5,CCGCCUGACACUGCCAAUGCCGGUCCCAAGCCCGGAUAAAAGUGGAGAGGGCGG [A7G G48A],0.06
6,CCGCCUGACACUGCCAAUGCCGGUCCCAAGCCCGGAUAAAAGUGGAGCGGGCGG [A7G G48C],0.05
7,CCGCCUUACAGUGCCAAUGCCGGUCCCAAGCCCGGAUAAAAGUGGAGGGGGCGG [A7U C11G],0.06
8,CCGCCUUACAUUGCCAAUGCCGGUCCCAAGCCCGGAUAAAAGUGGAGGGGGCGG [A7U C11U],0.05
9,CCGCCUUACAAUGCCAAUGCCGGUCCCAAGCCCGGAUAAAAGUGGAGGGGGCGG [A7U C11A],0.08
10,CCGCCUGACACUGCCAAUGCCGGUCCCAAGCCCGGAAAAAAGUGGAGGGGGCGG [A7G U37A],0.27
11,CCGCCUGACACUGCCAAUGCCGGUCCCAAGCCCGGAGAAAAGUGGAGGGGGCGG [A7G U37G],0.58
12,CCGCCUGACACUGCCAAUGCCGGUCCCAAGCCCGGACAAAAGUGGAGGGGGCGG [A7G U37C],0.46
13,CCGCCUGACACUGCCAAUGCCGGUCCCAAGCCCGGAUAAAAGGGGAGGGGGCGG [A7G U43G],0.11
14,CCGCCUGACACUGCCAAUGCCGGUCCCAAGCCCGGAUAAAAGAGGAGGGGGCGG [A7G U43A],0.2
15,CCGCCUGACACUGCCAAUGCCGGUCCCAAGCCCGGAUAAAAGCGGAGGGGGCGG [A7G U43C],0.12
16,CCGCCUUACACUGCCAAUGCUGGUCCCAAGCCCGGAUAAAAGUGGAGGGGGCGG [A7U C21U],0.1
17,CCGCCUUACACUGCCAAUGCGGGUCCCAAGCCCGGAUAAAAGUGGAGGGGGCGG [A7U C21G],0.05
18,CCGCCUUACACUGCCAAUGCAGGUCCCAAGCCCGGAUAAAAGUGGAGGGGGCGG [A7U C21A],0.08
19,CCGCCUGACACAGCCAAUGCCGGUCCCAAGCCCGGAUAAAAGUGGAGGGGGCGG [A7G U12A],0.16
20,CCGCCUGACACGGCCAAUGCCGGUCCCAAGCCCGGAUAAAAGUGGAGGGGGCGG [A7G U12G],0.12
21,CCGCCUGACACCGCCAAUGCCGGUCCCAAGCCCGGAUAAAAGUGGAGGGGGCGG [A7G U12C],0.1
22,CCGCCUGACACUGCCAAUGCCGGUCCCAAGCCCGGAUAAAAGUGGAGGGGUCGG [A7G G51U],0.08
23,CCGCCUGACACUGCCAAUGCCGGUCCCAAGCCCGGAUAAAAGUGGAGGGGCCGG [A7G G51C],0.05
24,CCGCCUGACACUGCCAAUGCCGGUCCCAAGCCCGGAUAAAAGUGGAGGGGACGG [A7G G51A],0.12
